Ends that are not written are not given here.
Key:
[1] = Pharmacokinetic study of PSN-1 in rats after intravenous administration; format: in vivo; conditions: male, Wister, rat, plasma, 3 mg/kg
Outline: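 Six male Wister rats (220–250 g), fasted overnight, received a single iv dose of 3.0 mg/kg. About 0.5 mL of blood was drawn from the ocular vein from 0 to 8 h, with time points split between two groups of three rats. Blood was heparinised, spun at 890g for 10 min and plasma held at –20 °C. Plasma was then precipitated with acetonitrile/0.2% formic acid with thymopentin IS and run by UPLC-MS/MS (SRM). Non-compartmental analysis; mean±SD.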

[2] = Stability of PSN-1 in rat plasma; format: in vitro ADME; conditions: UPLC-MS/MS, n=6

## FLSLIPHIVSGVASIAKHF-NH2 [PSN-1]
[1]
  AUC(0-inf): 1760 ± 404 ng·h/mL
  AUC(0-t): 1660 ± 356 ng·h/mL
  Cmax: 1290 ± 340 ng/mL
  Tmax: 1.02 min
  Vd: 5.23 ± 0.84 L/kg
  clearance: 29.7 mL/min/kg
  half-life: 2.08 ± 0.31 h
[2]; long term, −20 °C for 10 days, added 0.05 μg/mL
  Accuracy (RE): −4.9%
[2]; long term, −20 °C for 10 days, added 0.2 μg/mL
  Accuracy (RE): −10.1%
[2]; long term, −20 °C for 10 days, added 1.6 μg/mL
  Accuracy (RE): −1.8%
[2]; short term, room temperature for 4 h before processing, added 0.05 μg/mL
  Accuracy (RE): 5.2%
[2]; short term, room temperature for 4 h before processing, added 0.2 μg/mL
  Accuracy (RE): −5.5%
[2]; short term, room temperature for 4 h before processing, added 1.6 μg/mL
  Accuracy (RE): −5.3%
[2]; three freeze–thaw cycles (−20 to 25 °C), added 0.05 μg/mL
  Accuracy (RE): −0.8%
[2]; three freeze–thaw cycles (−20 to 25 °C), added 0.2 μg/mL
  Accuracy (RE): 3.4%
[2]; three freeze–thaw cycles (−20 to 25 °C), added 1.6 μg/mL
  Accuracy (RE): −1.3%

From paper PMC5760799 (Journal of Pharmaceutical Analysis, 2011)
